Read-outs that look alike come from different tables or passages of the source. Ends that are not written are not given here.

Experiment [1] concerns WT/HEK293 cells. In words: cAMP assay, WT/HEK293. In kind it is cell-based. The note with it: 30 min at 37°C. The procedure, abridged:
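Wild-type HEK293 cells were plated at 5 × 10^5/well, cultured for 24 h and serum-starved for 4 h. Exposed for 30 min at 37°C to test compound, forskolin 10 μM, both together, or medium. Washed with cold PBS and lysed. Lysate cAMP was measured by kit and normalised to total protein (BCA); conditioned medium was also assayed. Mean ± S.E.M.; one-way ANOVA with SNK test.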
A general note: Cyclic AMP is a second messenger, typically raised through Gs and lowered through Gi signalling.

The test system of experiment [2] is WT/HEK293 cells. As to the kind of experiment: C-FOS gene expression. The experiment is classed as cell-based. The note with it: 30 nM, 30 min at 37°C, data not shown.
The test system of experiment [3] is WT/HEK293 cells. As to the kind of experiment: Internalization assay, wild-type HEK293. In kind it is cell-based. The note with it: 100 nM, 30 min at 37°C, confocal. The procedure, abridged: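 Cells were grown on 0.1% gelatin-coated coverslips and serum-starved for 4 h at 50–60% confluence. […] Fixed in 4% paraformaldehyde and permeabilised with 0.1% Triton X-100. Stained overnight at 4°C with rat anti-human CMKLR1 mAb, then Alexa-488 anti-rat for 2 h, with DAPI. Examined by confocal microscopy; four independent experiments.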

For experiment [4], the system named is WT/HEK293 cells. In words: Immunocytochemistry of C-FOS, WT/HEK293. In kind it is cell-based. The note with it: 100 nM, 30 min at 37°C. The method, boiled down:
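Coverslips coated with 0.1% gelatin. […] Fixed in 4% paraformaldehyde for 30 min and permeabilised with 0.1% Triton X-100 for 10 min. Stained with rabbit anti-C-FOS overnight at 4°C, then Alexa-488 anti-rabbit for 1 h, with DAPI nuclear stain. Imaged by confocal microscopy.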

In experiment [5] the target is T1, human GPR1 (Homo sapiens, UniProt P46091).
T1 sequence (P46091 1-355): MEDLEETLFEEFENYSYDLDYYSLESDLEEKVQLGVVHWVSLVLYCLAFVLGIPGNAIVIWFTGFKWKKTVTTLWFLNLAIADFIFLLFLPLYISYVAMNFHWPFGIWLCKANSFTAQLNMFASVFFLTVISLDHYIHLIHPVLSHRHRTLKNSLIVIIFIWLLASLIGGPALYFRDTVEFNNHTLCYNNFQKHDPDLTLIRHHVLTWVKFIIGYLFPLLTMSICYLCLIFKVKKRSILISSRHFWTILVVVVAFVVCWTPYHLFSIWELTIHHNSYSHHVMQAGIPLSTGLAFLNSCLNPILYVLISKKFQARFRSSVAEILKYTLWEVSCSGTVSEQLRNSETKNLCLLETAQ
In words: Radioligand binding assay, huGPR1/HEK293. The method, boiled down: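 Competition binding on intact huGPR1/HEK293 cells, with neuronostatin as the negative-control peptide. After incubation, cells were pelleted at 1000 × g for 10 min, washed three times, and counted in a γ-spectrophotometer.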

In experiment [6] the test system is WT/L1.2 cells. As to the kind of experiment: In vitro transwell chemotaxis assay, WT/L1.2. In kind it is cell-based. The note with it: 0.3, 1, 10, 100 nM, 4 h at 37°C. The procedure, abridged:
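Wild-type L1.2 cells were pretreated overnight with sodium butyrate. […] After 4 h migration at 37°C, cells in the lower chamber were stained with CellTiter Blue and read by fluorescence at 560/580 nm. Run in parallel with the CMKLR1-transfected line.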

The target of experiment [7] is T2, human CMKLR1 (Homo sapiens, UniProt Q99788).
T2 sequence (Q99788 1-373): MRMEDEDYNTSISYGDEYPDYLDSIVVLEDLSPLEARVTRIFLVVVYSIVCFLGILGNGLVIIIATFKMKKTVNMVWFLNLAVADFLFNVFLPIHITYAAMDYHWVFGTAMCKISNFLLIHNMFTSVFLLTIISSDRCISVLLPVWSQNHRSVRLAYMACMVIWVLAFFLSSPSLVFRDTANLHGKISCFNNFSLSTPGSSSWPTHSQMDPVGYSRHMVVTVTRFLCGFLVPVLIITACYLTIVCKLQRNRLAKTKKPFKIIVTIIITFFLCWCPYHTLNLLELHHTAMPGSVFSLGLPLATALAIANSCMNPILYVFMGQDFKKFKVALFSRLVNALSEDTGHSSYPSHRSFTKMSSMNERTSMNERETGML
As to the kind of experiment: Radioligand binding assay, huCMKLR1/HEK293.

Experiment [8] deals with T2, human CMKLR1. As to the kind of experiment: In vitro transwell chemotaxis assay, huCMKLR1/L1.2. In kind it is cell-based. The note with it: for chemotaxis: 4 h at 37°C, fluorescence 560/580 nm.
Experiment [9] relates to primary Leydig cells. In words: Testosterone production, primary Leydig cell culture. The experiment is classed as cell-based, Sprague-Dawley rat. The note with it: 24 h; for hCG-stimulated testosterone production: hCG 0.01 IU/mL, vs hCG group. The method, boiled down:
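Leydig cells came from five male rats aged 3–4 months. Decapsulated testes were digested for 15 min at 34°C in DMEM/F12-0.1% BSA with 0.5 mg/mL collagenase IA and 0.25 mg/mL soybean trypsin inhibitor. Filtered, purified on a Percoll gradient, cultured at 34°C, 5% CO2, and purity checked by 3β-HSD staining. Treated for 24 h with test compound ± hCG 0.01 IU/mL. Medium testosterone by 125I RIA; mean ± S.E.M.; ANOVA/SNK.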

Experiment [10] deals with T2, human CMKLR1. As to the kind of experiment: cAMP assay, huCMKLR1/HEK293. In kind it is cell-based. The note with it: forskolin 10 μM, 30 min at 37°C.
The subject of experiment [11] is antral follicles. In words: Progesterone production, antral follicle culture. The experiment is classed as cell-based, Sprague-Dawley rat. The note with it: hCG 0.01 IU/mL, 6 h, vs hCG group. The procedure, abridged:
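Immature female rats (21–23 days) were primed with PMSG, 30 IU i.p. per rat. Follicles over 900 μm were isolated 48 h later into ice-cold saline and preincubated at 3 per well in DMEM/F12-0.1% BSA at 37°C. Treated for 6 h with test compound, alone or with hCG 0.01 IU/mL. Medium progesterone measured by 125I RIA (sensitivity 0.02 ng/mL). Mean ± S.E.M.; one-way ANOVA with SNK test.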

Experiment [12] deals with CCRL2. The note with it: cited from earlier work.
Experiment [13] concerns human granulose cell. The note with it: human granulosa cells; cited from earlier work.
Experiment [14] concerns GPR1. The note with it: cited from earlier work.
Experiment [15] concerns CMKLR1. The note with it: cited from earlier work.
Experiment [16] addresses T2, human CMKLR1. In words: Receptor internalization assay, huCMKLR1/HEK293. In kind it is cell-based. The note with it: 100 nM, 30 min at 37°C, confocal, four independent experiments.
The test system of experiment [17] is CMKLR1. The note with it: cited from earlier work. The source holds these as a separate data set.
Experiment [18] relates to antral follicles. In words: Steroidogenic enzyme gene expression, antral follicles. In kind it is cell-based, Sprague-Dawley rat. The note with it: large antral follicles, beta-actin reference, 6 h.
Experiment [19] has as its system primary Leydig cells. In words: Steroidogenic enzyme gene expression, primary Leydig cells. In kind it is cell-based, Sprague-Dawley rat. The note with it: beta-actin reference, 24 h. The method, boiled down:
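Leydig cells from testes of five Sprague-Dawley males (3–4 months): collagenase IA digestion, 15 min at 34°C; 70 μm filtration; Percoll gradient (1.030–1.096 g/mL); culture at 34°C, 5% CO2; purity by 3β-HSD staining.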

On to “huChemerin: Human recombinant chemerin purchased from R&D Systems”, for which the “forskolin-stimulated cAMP production” value in experiment [1] (10 nM peptide/protein + 10 μM forskolin cotreatment) is reported as “no effect”. Further, in experiment [2], the C-FOS gene expression result is recorded as “No such stimulation”. The internalization entry in [3] was “No internalization observed”. Further, the C-FOS protein expression entry in experiment [4] is reported as “No such stimulation”. The IC50 in experiment [5] (read-out: IC50 (displacement of iodochemerin), huGPR1/HEK293 cells, about 1,000,000 per tube, 2 nM iodochemerin, 16 h at 23°C) is 0.5 nM. Moreover, in [6], the chemotactic response result is “no chemotactic response”.

Regarding IAQAGEDPHGYFLPGQFAFS [mC-20], the 50% inhibitory concentration (IC50) in experiment [5] came to 5 nM; in experiment [7] it was 2.5 nM.

As for AGEDPHSFYFPGQFA [huC-15], the chemotaxis entry in experiment [8] (1 nM) and in experiment [8] (10 nM) was “no chemotactic actions” throughout. Moreover, in experiment [9] (100 nM), the hCG-stimulated testosterone production entry is “no such kind of suppression”.

In the case of VQRAGEDPHSFYFPGQFAFS [huC-20], the half-maximal inhibitory concentration (IC50) in [5] was determined as 3.5 nM; in [7], 1.6 nM.

As for `C=C[C@@]1(C)CC(=O)[C@]2(O)[C@@]3(C)[C@@H](O)CCC(C)(C)[C@@H]3[C@H](O)[C@H](OC(C)=O)[C@@]2(C)O1` [forskolin, reference compound], the “increase in cAMP production” value in experiment [1] (forskolin 10 μM) and in experiment [10] was “more than 50 fold” in each case.

“C-20: 20 amino acid chemerin-derived peptide; used without species prefix for huC-20 or mC-20 (VQRAGEDPHSFYFPGQFAFS)”: the “lowest effective dose for chemotaxis” value in experiment [8] (of 0.3, 1, 10, 100 nM tested) is given as 1 nM. Besides, the hCG-stimulated progesterone production entry in experiment [11] (1 nM) and in experiment [11] (10 nM) was “not effective” each time. The hCG-stimulated testosterone production entry in experiment [9] (1 nM) and in experiment [9] (10 nM) was “not effective” in each case.

On to “chemerin: The active protein of 137 amino acids in human was named chemerin”, for which, in experiment [12], the internalization and chemotaxis entry was “stimulates neither internalization nor chemotaxis”. In addition, the “IGF-1-induced progesterone and estradiol secretion” value in experiment [13] is listed as “inhibited”. The receptor internalization entry in experiment [14] is given as “stimulates receptor internalization”. For the same molecule, in [15], the leukocyte chemotaxis result is given as “promotes leukocyte chemotaxis” and the receptor internalization result is reported as “triggers receptor internalization”.

Regarding LRQFLQKSLAAAT [NTS], the chemotaxis result in [8] (1 nM) and in [8] (10 nM) was “no chemotactic actions” each time. In addition, in [16], the CMKLR1 internalization result is given as “negative control”.

B1: prochemerin: secreted as an inactive precursor, which is 143 amino acids long in human (protein, UniProt Q99969 21-163, looked up)
pro-form: ELTEAQRRGLQVALEEFHKHPPVQWAFQETSVESAVDTPFPAGIFVRLEFKLQQTSCRKRDWKKPECKVRPNGRKRKCLACIKLGSEDKVLGRLVHCPIETQVLREAEEHQETQCLRVQRAGEDPHSFYFPGQFAFSKALPRS
modifications: pro-form
On to B1, for which, in [17], the “affinity for CMKLR1” value is recorded as “very low affinity”.

B2: mChemerin: mouse recombinant chemerin purchased from R&D Systems (protein, UniProt Q9DD06 21-156, looked up)
Retinoic acid receptor …: EPELSETQRRSLQVALEEFHKHPPVQLAFQEIGVDRAEEVLFSAGTFVRLEFKLQQTNCPKKDWKKPECTIKPNGRRRKCLACIKMDPKGKILGRIVHCPILKQGPQDPQELQCIKIAQAGEDPHGYFLPGQFAFS
Take B2: the 17β-HSD gene expression entry in experiment [18] and in experiment [19] was “not affected” each time. Also, the StAR gene expression entry in experiment [18] and in experiment [19] was “not affected” throughout. Besides, the p450scc gene expression entry in experiment [18] and in [19] was “not affected” each time. For the same molecule, the 3β-HSD gene expression result in [18] (with hCG) and in experiment [19] (with hCG) was “suppression of 3β-HSD gene expression” throughout. In addition, the hCG-stimulated progesterone production entry in experiment [11] (10 nM) and in [11] (100 nM) was “effective” in each case. In addition, the hCG-stimulated testosterone production result in experiment [9] (1 nM), in experiment [9] (10 nM) and in experiment [9] (100 nM) was “suppressed” throughout. Also, the basal testosterone production result in experiment [9] (no hCG, 1, 10, 100 nM) was “No effect was observed”.

Broadly, the IC50 is the concentration that gives 50% inhibition.

The record behind these values is publication PMC4092037 (American journal of reproductive immunology (New York, N.Y. …, 2013).
